Screening results (PubChem BioAssay)
Diaphorase act = activates diaphorase or chemically reduces, flagging diaphorase assay artifacts; Diaphorase/resazurin coupled assay, resorufin fluorescence, 16 min; hits give high values; 1 = vehicle wells, 0 = NADH-free wells; AID 1229; actives 0.005% (n = 190,000); activation factor at 20 µM;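 active = diaphorase activity raised at least twofold by the compound at 20 µM; inactive = activation factor below 2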
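Measured by – red resorufin fluorescence at 544/590 nm excitation/emission · Test system – Clostridium kluyveri diaphorase, purified enzyme · Incubation – reaction time 16 min, room temperature · Buffer or medium – 50 mM HEPES pH 7.4 with 4.542 mM MgCl2, 0.005% Tween 20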
WT yeast gro inh = growth inhibition of WT yeast, mitochondrial fusion screen. mitochondrial fusion phenotypic screen, WT strain. inhibition, % at 10 µM. actives 2.1% (n = 190,000). AID 1362; in the data active = inhibition above about 58%; tested in S. cerevisiae
PMI activator = phosphomannose isomerase (human) activation | purified human PMI, coupled resazurin fluorescence, 20 min; hits give high values; 1 = vehicle control, 0 substrate-free wells | activation factor at 20 µM | actives 0.005% (n = 190,000);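 active = activation factor of 2 or more at 20 µM, relative to plate controls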
Target sequence (P34949 whole entry, looked up): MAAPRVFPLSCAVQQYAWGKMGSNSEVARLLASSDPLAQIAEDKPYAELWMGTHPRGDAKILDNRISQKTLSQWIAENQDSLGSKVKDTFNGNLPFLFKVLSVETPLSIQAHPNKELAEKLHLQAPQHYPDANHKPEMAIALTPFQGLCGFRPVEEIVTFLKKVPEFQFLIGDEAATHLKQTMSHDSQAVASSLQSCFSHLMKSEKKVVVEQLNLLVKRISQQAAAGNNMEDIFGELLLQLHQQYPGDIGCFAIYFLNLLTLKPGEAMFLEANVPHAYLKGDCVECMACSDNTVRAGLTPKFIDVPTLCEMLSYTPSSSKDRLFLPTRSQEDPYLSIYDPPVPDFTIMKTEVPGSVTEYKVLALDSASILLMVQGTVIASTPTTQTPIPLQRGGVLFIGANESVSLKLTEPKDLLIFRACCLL
Lmaj promast = inhibitors of Leishmania major promastigote growth; Leishmania major promastigotes, resazurin fluorescence viability; inhibition, % at 10 µM; actives 9% (n = 200,000); in the data active = inhibition above about 50%;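 also: promastigotes grown with compound for 44 hours at 28 °C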
PMI act hi M6P = activators of human phosphomannose isomerase at near-saturating mannose 6-phosphate. actives 0.34% (n = 190,000). AID 1216. coupled PMI enzyme assay, resazurin fluorescence, 20 min; hits give high values; 1 = untreated enzyme, 0 = substrate-free blank. activation factor at 20 µM;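 active = activation factor of 2 or more at 20 µM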
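assay system = human phosphomannose isomerase with PGI, G6PDH, diaphorase coupling enzymes | quantity = 15 ng/mL PMI | incubation = enzyme reaction with compound 20 min at room temperature | medium = HEPES pH 7.4 buffer with MgCl2 and Tween-20 | compound dosing = one concentration, 20 µM, in 1% DMSO | measured by = Diaphorase-driven resazurin-to-resorufin fluorescence, excitation 544, emission 590 nm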
* = called active by the depositor; . = not tested or not shown. Rows were chosen to be rich in hits. Some 10% of all compounds tested hit in one or more screens of this group.

SMILES | Diaphorase act | WT yeast gro inh | PMI activator | Lmaj promast | PMI act hi M6P
O=C(c1cc(-c2ccccc2)n[nH]1)N1CCc2c([nH]c3ccccc23)C1c1ccccn1 (centres undefined) | 0.7 | 71 | 0.8 | 86* | 0.8
CCCCNC(=O)N1CCc2ccccc2C1 | 1 | -18 | 1.1 | -7 | 1.1
CCc1cccc(OCCCCNCCOC)c1 | 0.8 | 13 | 1 | 90* | 1
Cc1[nH]n(-c2ccccc2)c(=O)c1/C=N/Nc1nncc(-c2ccccc2)n1 | 0.9 | -4 | 0.9 | 100* | 1.1
COC(=O)c1ccccc1NC(=O)NC1CCN(Cc2ccccc2)CC1 | 0.9 | -5 | 1 | -2 | 0.9
O=C(c1cc(N2C(=O)C3C4CCC(C4)C3C2=O)ccc1Cl)N1CCN(c2ccccc2F)CC1 (centres undefined) | 0.9 | 9 | 0.9 | 75* | 1
CCc1nc(C)cn1S(=O)(=O)c1cc(Br)c(C)cc1OC | 0.9 | 12 | 0.9 | 99* | 0.9
Cc1cccc(NC(=S)NC2CC3CCCC(C2)N3Cc2cccs2)c1 (centres undefined) | 0.9 | -1 | 1 | 89* | 1
COc1ccccc1N1CCN(S(=O)(=O)c2ccc3c(c2)n(C)c(=O)n3C)CC1 | 0.8 | 4 | 1 | -9 | 1
Cc1ccsc1/C=N/n1c(-c2ccccn2)n[nH]c1=S | 0.8 | 12 | 0.9 | 46 | 0.9
Cc1nc2cc(NS(=O)(=O)c3ccc(Br)cc3)ccc2n1C | 1.2 | -4 | 1 | 16 | 0.9
COc1ccc(C)cc1NC(=O)CSc1nnc(CC(=O)Nc2ccccc2C)n1C | 0.8 | 3 | 0.9 | 7 | 0.9
Oc1ccc(-c2cn3c(n2)SCC3)cc1 | 1 | 16 | 1.1 | 0 | 1.1
COc1ccc(NC(=O)c2ccccc2NS(=O)(=O)c2ccc(C)cc2)c([N+](=O)[O-])c1 | 0.8 | 3 | 1 | 0 | 1
Cc1ccccc1NC(=S)NCc1ccccc1 | 1 | -11 | 1 | 59* | 1
COc1cccc(C(=O)/C=C/Nc2ccc(NC(C)=O)cc2)c1 | 0.8 | -2 | 0.9 | -12 | 0.9
COc1ccc(NC(=O)c2cn(CCC#N)nc2-c2cc3ccccc3o2)cc1 | 0.8 | -5 | 1 | -1 | 0.9
CCn1c(CN2CCN(c3ccc(Cl)cc3)CC2)nc2ccccc21 | 0.9 | 60* | 1.1 | 17 | 1
CCCCOc1ccc2ccccc2c1C=O | 0.9 | 24 | 1 | 0 | 0.9
O=C(CNC(=O)c1ccccn1)N/N=C/c1ccc2c(c1)OCO2 | 0.8 | -7 | 1 | 63* | 1
C=CCOc1cccc(/C=C2\C(=O)N(Cc3ccc(C)cc3)C(C)=C2C(=O)OC)c1 | 1 | 11 | 0.8 | 92* | 0.9
O=C(N/N=C/c1cccc([N+](=O)[O-])c1)C1CC(=O)N(c2ccc(Cl)cc2)C1 (centres undefined) | 1 | -14 | 1 | 95* | 1.1
O=C(Nc1cccc(Cl)c1)c1cccc(Oc2ccc([N+](=O)[O-])cc2Cl)c1 | 0.8 | 36 | 0.8 | 98* | 0.9
COc1ccc(NC(=O)c2ccc3c(c2)NC(=O)CO3)cc1OC | 1 | -13 | 1 | 6 | 1
COc1ccc2c(c1)sc(=N)n2C | 1 | 4 | 0.8 | 101* | 0.9
SMILES | Diaphorase act | WT yeast gro inh | PMI activator | Lmaj promast | PMI act hi M6P
CC(C)OC(=O)/C(C#N)=C/c1c[nH]c2ccccc12 | 0.7 | 13 | 0.8 | -2 | 0.9
O=C(NC1=NCCS1)c1cccc(NC(=O)c2ccco2)c1 | 0.8 | -9 | 0.9 | 99* | 0.9
COc1ccc(C(=O)/C=C/c2ccc(OC3CSC3)cc2)cc1OC | 0.8 | 26 | 0.7 | 12 | 0.9
C/C(=N\NC(=O)C1CC1(c1ccccc1)c1ccccc1)c1cccc([N+](=O)[O-])c1 (centres undefined) | 1 | 14 | 0.9 | 60* | 1
COC(=O)c1ccc(COc2cccc(C)c2C)cc1 | 0.9 | -5 | 1 | -5 | 1
Cc1ccoc1C(=O)NCCNc1ccc(Cl)cc1[N+](=O)[O-] | 0.9 | -7 | 0.9 | 83* | 0.8
Cn1c(=O)n(C)c2cc([N+](=O)[O-])c(N3CCN(CCO)CC3)cc21 | 0.9 | -4 | 0.9 | 1 | 0.9
COc1ccc(C(c2nnnn2Cc2ccccc2)N2CCN(c3nc4ccccc4s3)CC2)cc1OC (centres undefined) | 0.9 | 19 | 1.3 | 100* | 1.5
O=c1c2c3c(sc2n2cnnc2n1Cc1ccccc1)CN(Cc1ccccc1)CC3 | 0.9 | . | 1.5 | 100* | 2*
CC(=O)Cc1nsc(NC(=O)c2ccc(-c3ccc(Cl)c(Cl)c3)o2)n1 | 0.9 | 69* | 1.1 | 2 | 0.9
CC(=O)NCC(=O)OCC(=O)c1ccc(Br)cc1 | 0.8 | 0 | 1 | 40 | 1
COCCOC(=O)C1=C(C)N=C2SCCC(=O)N2C1c1ccc(OC(=O)c2ccco2)cc1 (centres undefined) | 0.9 | -16 | 1 | 5 | 1
Cc1cc(OC(=O)c2cccs2)ccc1C(C)C | 0.8 | 33 | 1 | -1 | 1
COc1ccc(/C=N/NC(=O)C2C(=O)NCC2c2ccccc2)c(OC)c1 (centres undefined) | 0.9 | -20 | 1 | -1 | 1
CC(C)CC1NC(=S)N(Cc2ccccc2)C1=O (centres undefined) | 1 | 2 | 1.3 | 16 | 1.3
O=C(COc1nc2ccccc2nc1N1CCOCC1)Nc1cccc(S(=O)(=O)N2CCCCC2)c1 | 0.7 | -7 | 0.9 | 2 | 0.9
CN1/C(=C\C=N\NC(=O)c2ccc(O)cc2)C(C)(C)c2ccccc21 | 0.8 | -1 | 1.1 | 86* | 1.1
COc1ccc(-c2c(C(F)(F)F)oc3c(CN4CCN(C)CC4)c(O)ccc3c2=O)cc1 | 0.9 | 17 | 0.9 | 100* | 0.9
CN(C)N1C(N)=C(C#N)C(c2ccsc2)C2=C1CC(C)(C)CC2=O (centres undefined) | 0.8 | -32 | 0.9 | 1 | 0.8
COc1ccc(CNS(=O)(=O)NCc2ccc(C)cc2)cc1 | 1 | -5 | 1 | -2 | 1.1
CCS(=O)(=O)N1CCN(C(C)CCc2ccccc2)CC1 (centres undefined) | 0.9 | 4 | 1 | 75* | 1.1
Cn1cccc1C(=O)NC(=O)COC(=O)c1cc(S(=O)(=O)N2CCCCC2)ccc1Cl | 0.8 | -24 | 1.1 | -14 | 1
CCCS(=O)(=O)N1CCN(S(=O)(=O)c2ccccc2)CC1 | 0.9 | -1 | 1 | 4 | 1.1
COc1ccccc1CN1CCNC(=O)C1CC(=O)NCc1cn(C)nc1C (centres undefined) | . | -3 | . | 0 | .
NNc1nc(Nc2ccccc2)nc(Nc2ccccc2)n1 | 1 | 17 | 0.9 | 100* | 0.8
C/C(=N\OCC(=O)Nc1ccc2c(c1)OCCO2)c1ccc2c(c1)OCCO2 | 0.9 | 23 | 0.9 | 1 | 0.9
N#CC1=C(N)Oc2c(ccc3ccccc23)C1c1ccsc1 (centres undefined) | 0.8 | 52 | 0.8 | 1 | 0.5
